Values without a mark were called inactive.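 How the source made its calls, unless noted: active means viability at or below 30% in both replicate assays; inconclusive means viability at or below 30% in just one of the two assays; inactive means the rest.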

As a reminder, the viability is a read-out of living cells in per cent, often relative to untreated cells.

The nature of one assay: reduced viability of SK-BR-3 breast cancer cells – cell-based, 24 h, human, pilot screen (AID 572;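 active means viability at or below 10% of carrier control in both of two separate runs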;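 further: compound exposure lasted between 18 and 24 h rather than exactly 24 h; 100% = carrier-treated control wells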). The note with it: SK-BR-3 viability, CellTiter-Glo luminescence, at 10 µM, active compounds read low. On the technique in general: Cellular ATP, detected with luciferase, serves as a proxy for viable cell number.
For the molecule `C=C(c1cccc2ccccc12)P(=O)(O)O`, the viability is 116%.

`COc1cc(NC(=O)c2cc(CC(C)C)on2)c(OC)cc1Cl`: the viability is 92%.

Take `COc1ccccc1-n1c(SCC(N)=O)nnc1-c1ccccc1`: the viability is 126%.

Take `Cc1coc2cc3oc(=O)c4c(c3cc12)CCC4`: the viability is 111%.

For the molecule `COc1ccc(NC(=O)CN2CCN(S(=O)(=O)c3ccc(Cl)cc3)CC2)cc1`, the viability is 92%.

Regarding `COc1cc(-c2nc(S(=O)(=O)c3ccccc3)c(N3CCOCC3)o2)cc(OC)c1OC`, the viability is 82.5%.

For the molecule `CCC(C)(C)NC(=O)C(OC(=O)c1ccco1)c1ccccc1OC` (stereo not given), the viability is 99%.

As for `COc1ccc(-n2nnc3c(=O)n(C/C=C/c4ccccc4)cnc32)cc1`, the viability is 116%.

As for `Cc1ccc(S(=O)(=O)N2CCOCC2)cc1C(=O)Nc1ccccn1`, the viability is 87%.

On to `CCOc1ccccc1NC(=O)NC1CCN(CC(=O)Nc2ccc3c(c2)OCCO3)CC1`, for which the viability is 119%.

For the molecule `O=C(CCNS(=O)(=O)c1ccc(Cl)cc1)NCc1ccccn1`, the viability is 97.5%.

Regarding `COCCNC(=O)CSc1nc(-c2ccc(OC)c(OC)c2)cc(C(F)(F)F)n1`, the viability is 98.5%.

As to `CCOc1ccc2ccccc2c1/C=N/n1cncn1`, the viability was 99.5%.

As for `CCOC(=O)C1CCCN(C(=O)c2cc(=O)c3ccccc3o2)C1` (stereo not given), the viability is 94.5%.

As for `COc1ccc(CN(C(=O)c2oc3ccccc3c2C)C2CCS(=O)(=O)C2)cc1` (stereo not given), the viability is 86%.

`COC(=O)CCc1c(C)c(C#N)c2nc3ccccc3n2c1N1CCCC1`: the viability is 100%.

Take `COC(=O)c1ccccc1NC(=O)c1noc2c1CCC2`: the viability was 93%.

On to `Cc1ccc(S(=O)(=O)NCC(=O)N(CC(=O)NC2CCCCC2)Cc2ccco2)cc1`, for which the viability is 135%.

On to `O=C(CNC1CCCCCC1)Nc1ccc(S(=O)(=O)NC2CC2)cc1`, for which the viability is 100%.

In the case of `Cn1c2c(c(=O)n(C)c1=O)C(c1cccc(Br)c1)C1C(=O)c3ccccc3C1=N2` (stereo not given), the viability was 103%.

For the molecule `CC(C)Nc1ncnc2c1cnn2-c1ccccc1`, the viability was 95.5%.

As to `CN(C)/C=C(\C#N)c1nc2ccccc2[nH]1`, the viability is 85%.

As for `Oc1ccc2[nH]cnc2c1CN1CCCCC1`, the viability is 113%.

Regarding `COc1ccc(S(=O)(=O)C(C#N)c2nc3ccccc3nc2N2CCCC(C)C2)cc1` (stereo not given), the viability is 112%.

Turning to `Cc1ccc(S(=O)(=O)N(CC(=O)NCc2ccco2)Cc2ccccc2F)cc1`, the viability is 92%.

`COc1ccc(C(=O)NCc2ccccc2OC)cc1`: the viability was 110%.

Regarding `CN(C)CCN1C(=O)c2oc3ccc(Cl)cc3c(=O)c2C1c1cccc(Br)c1` (stereo not given), the viability was 102%.

With `CCOC(=O)Nc1ccc(OC)cc1S(=O)(=O)N1CCCCC1`, the viability was 88.5%.

Regarding `CCOC(=O)CSc1nnc([C@H](CC(C)C)NC(=O)OC(C)(C)C)o1`, the viability was 109%.

Consider `O=C(CSc1nnc(-c2ccccc2)c(-c2ccccc2)n1)N1CCOCC1`, for which the viability was 97%.

Regarding `CCOC(=O)C(C)Sc1nc2c(cnn2-c2ccc(C)cc2)c(=O)[nH]1` (stereo not given), the viability is 83%.

Take `O=c1c2ccccc2nnn1CSc1nnc2sc3ccccc3n12`: the viability was 95%.

`COc1ncnc2c1N=C1CC(C)(C)CC(N)=C1S2`: the viability is 92.5%.

Regarding `CCc1ccc(CNCc2cccnc2)cc1`, the viability was 91%.

With `O=C(NC1CCN(Cc2nnnn2CCc2ccccc2)CC1)c1ccccc1F`, the viability is 81.5%.

Consider `COc1ccc(C(=O)N(CCCO)Cc2cc3c(C)ccc(C)c3[nH]c2=O)cc1OC`, for which the viability is 90.5%.

As for `Nc1cc(-c2ccccc2)ccc1O`, the viability is 100%.

Turning to `Cc1cc(NC(=O)COc2cccc3cccnc23)no1`, the viability was 93%.

As for `Cc1cc(Br)ccc1NC(=O)CNC(=O)CSc1n[nH]c(N)n1`, the viability is 110%.

With `CC(=O)NCCOc1cccc(OCCNC(C)=O)c1`, the viability is 94.5%.

The nature of a further assay: HUVEC growth inhibition – cell-based, human, primary screen (AID 575).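 Further: 100% = median of untreated cell wells with 0.1% DMSO on each plate.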 The note with it: HUVEC proliferation, CellTiter-Glo luminescence, 72 h; at 10 µM; active compounds read low. In a few lines: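 Assay system: primary human umbilical vein endothelial cells / Buffer or medium: endothelial basal medium with 2% FBS plus growth supplements / Compound dosing: one dose, 10 µM final, 0.1% DMSO / Timing: 72 h treatment at 37 °C / Signal: CTG luminescence / Benchmarks: 32 DMSO-only cell-control wells (high), 32 MePR drug-control wells (low) per plate / Plate: collagen-coated 384-well format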
For `C=C(c1cccc2ccccc12)P(=O)(O)O`, the viability was 104%.

As for `COc1cc(NC(=O)c2cc(CC(C)C)on2)c(OC)cc1Cl`, the viability is 105%.

Consider `COc1ccccc1-n1c(SCC(N)=O)nnc1-c1ccccc1`, for which the viability is 88.7%.

Consider `Cc1coc2cc3oc(=O)c4c(c3cc12)CCC4`, for which the viability was 85.1%.

For the molecule `COc1ccc(NC(=O)CN2CCN(S(=O)(=O)c3ccc(Cl)cc3)CC2)cc1`, the viability is 88%.

For the molecule `COc1cc(-c2nc(S(=O)(=O)c3ccccc3)c(N3CCOCC3)o2)cc(OC)c1OC`, the viability was 97.7%.

In the case of `CCC(C)(C)NC(=O)C(OC(=O)c1ccco1)c1ccccc1OC` (stereo not given), the viability was 91.4%.

In the case of `COc1ccc(-n2nnc3c(=O)n(C/C=C/c4ccccc4)cnc32)cc1`, the viability was 105%.

`Cc1ccc(S(=O)(=O)N2CCOCC2)cc1C(=O)Nc1ccccn1`: the viability was 110%.

In the case of `CCOc1ccccc1NC(=O)NC1CCN(CC(=O)Nc2ccc3c(c2)OCCO3)CC1`, the viability is 73.9%.

As for `O=C(CCNS(=O)(=O)c1ccc(Cl)cc1)NCc1ccccn1`, the viability is 81.4%.

Take `COCCNC(=O)CSc1nc(-c2ccc(OC)c(OC)c2)cc(C(F)(F)F)n1`: the viability was 101%.

`CCOc1ccc2ccccc2c1/C=N/n1cncn1`: the viability is 87%.

As for `CCOC(=O)C1CCCN(C(=O)c2cc(=O)c3ccccc3o2)C1` (stereo not given), the viability was 95.2%.

For the molecule `COc1ccc(CN(C(=O)c2oc3ccccc3c2C)C2CCS(=O)(=O)C2)cc1` (stereo not given), the viability is 83.6%.

Consider `COC(=O)CCc1c(C)c(C#N)c2nc3ccccc3n2c1N1CCCC1`, for which the viability is 98.1%.

For `COC(=O)c1ccccc1NC(=O)c1noc2c1CCC2`, the viability was 86.7%.

Consider `Cc1ccc(S(=O)(=O)NCC(=O)N(CC(=O)NC2CCCCC2)Cc2ccco2)cc1`, for which the viability was 91%.

Consider `O=C(CNC1CCCCCC1)Nc1ccc(S(=O)(=O)NC2CC2)cc1`, for which the viability is 64.8%.

Take `Cn1c2c(c(=O)n(C)c1=O)C(c1cccc(Br)c1)C1C(=O)c3ccccc3C1=N2` (stereo not given): the viability was 72.5%.

In the case of `CC(C)Nc1ncnc2c1cnn2-c1ccccc1`, the viability was 88.3%.

In the case of `CN(C)/C=C(\C#N)c1nc2ccccc2[nH]1`, the viability is 97.6%.

As to `Oc1ccc2[nH]cnc2c1CN1CCCCC1`, the viability was 107%.

As to `COc1ccc(S(=O)(=O)C(C#N)c2nc3ccccc3nc2N2CCCC(C)C2)cc1` (stereo not given), the viability is 51.2%.

In the case of `Cc1ccc(S(=O)(=O)N(CC(=O)NCc2ccco2)Cc2ccccc2F)cc1`, the viability was 104%.

Take `COc1ccc(C(=O)NCc2ccccc2OC)cc1`: the viability was 93.8%.

`CN(C)CCN1C(=O)c2oc3ccc(Cl)cc3c(=O)c2C1c1cccc(Br)c1` (stereo not given): the viability is 87.9%.

Consider `CCOC(=O)Nc1ccc(OC)cc1S(=O)(=O)N1CCCCC1`, for which the viability is 112%.

For the molecule `CCOC(=O)CSc1nnc([C@H](CC(C)C)NC(=O)OC(C)(C)C)o1`, the viability is 94%.

`O=C(CSc1nnc(-c2ccccc2)c(-c2ccccc2)n1)N1CCOCC1`: the viability is 101%.

For the molecule `CCOC(=O)C(C)Sc1nc2c(cnn2-c2ccc(C)cc2)c(=O)[nH]1` (stereo not given), the viability is 51.8%.

With `O=c1c2ccccc2nnn1CSc1nnc2sc3ccccc3n12`, the viability is 92.8%.

Turning to `COc1ncnc2c1N=C1CC(C)(C)CC(N)=C1S2`, the viability is 99%.

With `CCc1ccc(CNCc2cccnc2)cc1`, the viability is 91.2%.

With `O=C(NC1CCN(Cc2nnnn2CCc2ccccc2)CC1)c1ccccc1F`, the viability is 85.4%.

On to `COc1ccc(C(=O)N(CCCO)Cc2cc3c(C)ccc(C)c3[nH]c2=O)cc1OC`, for which the viability was 113%.

As to `Nc1cc(-c2ccccc2)ccc1O`, the viability is 86.3%.

Regarding `Cc1cc(NC(=O)COc2cccc3cccnc23)no1`, the viability was 102%.

With `Cc1cc(Br)ccc1NC(=O)CNC(=O)CSc1n[nH]c(N)n1`, the viability is 99.3%.

Turning to `CC(=O)NCCOc1cccc(OCCNC(C)=O)c1`, the viability was 103%.

The values above are taken from PubChem BioAssay.
